Results from ChEMBL document CHEMBL1143430, “Synthesis and free radical scavenging activity of some new spiropyranocoumarins” (Bioorg Med Chem Lett, 2008).

Tests used:
[1] = Antioxidant activity assessed as inhibition of xanthine-xanthine oxidase generated superoxide anion radical production at 0.5 mM; assay type: functional
In short: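 Superoxide generated enzymically by xanthine oxidase (0.07 U ml⁻¹, added to start the reaction) with 200 μM xanthine and 600 μM NBT in 0.1 phosphate buffer, pH 7.4. Read-out was the NBT reduction product.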

[2] = system: Radical scavenging activity; test: Antioxidant activity assessed as DPPH free radical scavenging activity after 20 mins; assay type: functional
In short: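 Test compound at 5–200 μM mixed with an equal volume of 200 μM DPPH in ethanol, incubated 20 min at room temperature; absorbance read at 517 nm (also at 30, 45 and 60 min). IC50 = concentration giving 50% inhibition of 200 μM DPPH, from linear regression over at least five concentrations in triplicate; mean ± SD of at least three experiments.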

| Compound | inhibition [1] [%] | IC50 [2] [µM] |
| --- | --- | --- |
| O=c1cc(O)c2ccc3c(c2o1)C=CC1(CCCCCC1)O3 | < 10 | 202 |
| O=c1cc(O)c2ccc3c(c2o1)C=CC1(O3)C2CC3CC(C2)CC1C3 (configuration not stated) | 37.3 | 130 |
| O=c1cc(O)c2ccc3c(c2o1)[C@@H](O)[C@@H](O)C1(CCCCC1)O3 | 51.7 | 161 |
| O=c1cc(O)c2ccc3c(c2o1)[C@@H](O)[C@@H](O)C1(CCCCCC1)O3 | 35.8 | 158 |
| Oc1ncnc2[nH]ncc12 | 42.3 |  |
| O=c1cc(O)c2ccc3c(c2o1)C=CC1(CCCC1)O3 | < 10 | 182 |
| O=c1cc(O)c2ccccc2o1 [4-HYDROXYCOUMARINS] | 19.4 | 124 |
| O=c1cc(O)c2ccc3c(c2o1)[C@@H](O)[C@@H](O)C1(CCCC1)O3 | 63.5 | 97.8 |
| O=c1cc(O)c2ccc3c(c2o1)[C@@H](O)[C@@H](O)C1(O3)C2CC3CC(C2)CC1C3 (some centres not stated) | 48.3 | 166 |
| O=c1cc(O)c2ccc3c(c2o1)C=CC1(CCCCC1)O3 | < 10 | 201 |
| O=c1ccc2ccc(O)cc2o1 [UMBELLIFERONE] | 32.6 | > 400 |
| Cc1cc(C(C)(C)C)c(O)c(C(C)(C)C)c1 [BUTYLATED HYDROXYTOLUENE] |  | 83.8 |
